In ChEMBL document CHEMBL4811254, “Beyond Basicity: Discovery of Nonbasic DENV-2 Protease Inhibitors with Potent Activity in Cell Culture” (J Med Chem, 2021):
The source made the active and inactive calls.

Key:
[1] = target: Prothrombin (Homo sapiens) (UniProt P00734); assay: Inhibition of thrombin in human plasma using Boc-Val-Pro-Arg-AMC as substrate at 25 uM preincubated with enzyme for 15 mins followed by substrate addition and measured for 15 mins by fluorimetric assay; assay type: cell-free; details: time 30.0 min
[2] = target: Genome polyprotein (dengue virus type 2) (UniProt P29990); assay: Inhibition of NS2B-NS3 protease in DENV2proHeLa system assessed as inhibition of luciferase signal at 12.5 uM incubated for 24 hrs by luciferase reporter gene assay; assay type: cell-based; details: HeLa
Outline: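 Stable DENV2proHeLa cells seeded at 2 × 10⁴/well and dosed immediately, then incubated 24 h at 37 °C. Cells lysed 15 min at room temperature. Luciferase read with coelenterazine (2.75 μM in PBS) injection, luminescence 5 s. Triplicates; percent inhibition calculated relative to untreated control; background from cell-free wells.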

[3] = Cytotoxicity against human HeLa cells assessed as reduction in cell viability incubated for 24 hrs by CellTiter-Blue assay; assay type: cell-based
Outline: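 Viability by CellTiter-Blue in HeLa or Huh-7 cells exposed to compound dilutions. Plates run in parallel with the reporter assay (HeLa) or the virus titer assay (Huh-7).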

Trypsin (Homo sapiens) = Trypsin (Homo sapiens) (UniProt P07477+P07478+P35030); assay: Inhibition of trypsin (unknown origin) using Boc-Val-Pro-Arg-AMC as substrate at 50 uM preincubated with enzyme for 15 mins followed by substrate addition and measured for 15 mins by fluorimetric assay; assay type: protein assay; details: time 30.0 min
[4] = target: Genome polyprotein (dengue virus type 2) (UniProt P29990); assay: Inhibition of DENV2 NS2B-NS3 protease expressed in Escherichia coli BL21 lambda(DE3) using FRET substrate preincubated with enzyme for 15 mins in presence of detergent CHAPS followed by substrate addition for 15 mins by fluorescence based analysis; details: time 30.0 min
Genome polyprotein = Genome polyprotein (dengue virus type 2, UniProt P29990); assay: Inhibition of NS2B-NS3 protease in DENV2proHeLa system assessed as inhibition of luciferase signal incubated for 24 hrs by luciferase reporter gene assay; assay type: cell-based, HeLa
Outline: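 HeLa cells stably carrying the reporter system, 2 × 10⁴ per well, given inhibitor at seeding and held 24 h at 37 °C. Cells lysed 15 min at room temperature. Luciferase read for 5 s after injecting coelenterazine (2.75 μM in PBS). Triplicate wells per concentration; percent inhibition taken against untreated cells. EC50/EC90 from 4-parameter dose-response fit, background from cell-free wells subtracted.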

[5] = target: Genome polyprotein (West Nile virus) (UniProt P06935); assay: Inhibition of WNV NS2B-NS3 protease expressed in Escherichia coli BL21 lambda(DE3) using FRET substrate preincubated with enzyme for 15 mins in presence of detergent CHAPS followed by substrate addition for 15 mins by fluorescence based analysis; details: time 30.0 min
Genome polyprotein (West Nile virus), sequence (P06935 whole entry): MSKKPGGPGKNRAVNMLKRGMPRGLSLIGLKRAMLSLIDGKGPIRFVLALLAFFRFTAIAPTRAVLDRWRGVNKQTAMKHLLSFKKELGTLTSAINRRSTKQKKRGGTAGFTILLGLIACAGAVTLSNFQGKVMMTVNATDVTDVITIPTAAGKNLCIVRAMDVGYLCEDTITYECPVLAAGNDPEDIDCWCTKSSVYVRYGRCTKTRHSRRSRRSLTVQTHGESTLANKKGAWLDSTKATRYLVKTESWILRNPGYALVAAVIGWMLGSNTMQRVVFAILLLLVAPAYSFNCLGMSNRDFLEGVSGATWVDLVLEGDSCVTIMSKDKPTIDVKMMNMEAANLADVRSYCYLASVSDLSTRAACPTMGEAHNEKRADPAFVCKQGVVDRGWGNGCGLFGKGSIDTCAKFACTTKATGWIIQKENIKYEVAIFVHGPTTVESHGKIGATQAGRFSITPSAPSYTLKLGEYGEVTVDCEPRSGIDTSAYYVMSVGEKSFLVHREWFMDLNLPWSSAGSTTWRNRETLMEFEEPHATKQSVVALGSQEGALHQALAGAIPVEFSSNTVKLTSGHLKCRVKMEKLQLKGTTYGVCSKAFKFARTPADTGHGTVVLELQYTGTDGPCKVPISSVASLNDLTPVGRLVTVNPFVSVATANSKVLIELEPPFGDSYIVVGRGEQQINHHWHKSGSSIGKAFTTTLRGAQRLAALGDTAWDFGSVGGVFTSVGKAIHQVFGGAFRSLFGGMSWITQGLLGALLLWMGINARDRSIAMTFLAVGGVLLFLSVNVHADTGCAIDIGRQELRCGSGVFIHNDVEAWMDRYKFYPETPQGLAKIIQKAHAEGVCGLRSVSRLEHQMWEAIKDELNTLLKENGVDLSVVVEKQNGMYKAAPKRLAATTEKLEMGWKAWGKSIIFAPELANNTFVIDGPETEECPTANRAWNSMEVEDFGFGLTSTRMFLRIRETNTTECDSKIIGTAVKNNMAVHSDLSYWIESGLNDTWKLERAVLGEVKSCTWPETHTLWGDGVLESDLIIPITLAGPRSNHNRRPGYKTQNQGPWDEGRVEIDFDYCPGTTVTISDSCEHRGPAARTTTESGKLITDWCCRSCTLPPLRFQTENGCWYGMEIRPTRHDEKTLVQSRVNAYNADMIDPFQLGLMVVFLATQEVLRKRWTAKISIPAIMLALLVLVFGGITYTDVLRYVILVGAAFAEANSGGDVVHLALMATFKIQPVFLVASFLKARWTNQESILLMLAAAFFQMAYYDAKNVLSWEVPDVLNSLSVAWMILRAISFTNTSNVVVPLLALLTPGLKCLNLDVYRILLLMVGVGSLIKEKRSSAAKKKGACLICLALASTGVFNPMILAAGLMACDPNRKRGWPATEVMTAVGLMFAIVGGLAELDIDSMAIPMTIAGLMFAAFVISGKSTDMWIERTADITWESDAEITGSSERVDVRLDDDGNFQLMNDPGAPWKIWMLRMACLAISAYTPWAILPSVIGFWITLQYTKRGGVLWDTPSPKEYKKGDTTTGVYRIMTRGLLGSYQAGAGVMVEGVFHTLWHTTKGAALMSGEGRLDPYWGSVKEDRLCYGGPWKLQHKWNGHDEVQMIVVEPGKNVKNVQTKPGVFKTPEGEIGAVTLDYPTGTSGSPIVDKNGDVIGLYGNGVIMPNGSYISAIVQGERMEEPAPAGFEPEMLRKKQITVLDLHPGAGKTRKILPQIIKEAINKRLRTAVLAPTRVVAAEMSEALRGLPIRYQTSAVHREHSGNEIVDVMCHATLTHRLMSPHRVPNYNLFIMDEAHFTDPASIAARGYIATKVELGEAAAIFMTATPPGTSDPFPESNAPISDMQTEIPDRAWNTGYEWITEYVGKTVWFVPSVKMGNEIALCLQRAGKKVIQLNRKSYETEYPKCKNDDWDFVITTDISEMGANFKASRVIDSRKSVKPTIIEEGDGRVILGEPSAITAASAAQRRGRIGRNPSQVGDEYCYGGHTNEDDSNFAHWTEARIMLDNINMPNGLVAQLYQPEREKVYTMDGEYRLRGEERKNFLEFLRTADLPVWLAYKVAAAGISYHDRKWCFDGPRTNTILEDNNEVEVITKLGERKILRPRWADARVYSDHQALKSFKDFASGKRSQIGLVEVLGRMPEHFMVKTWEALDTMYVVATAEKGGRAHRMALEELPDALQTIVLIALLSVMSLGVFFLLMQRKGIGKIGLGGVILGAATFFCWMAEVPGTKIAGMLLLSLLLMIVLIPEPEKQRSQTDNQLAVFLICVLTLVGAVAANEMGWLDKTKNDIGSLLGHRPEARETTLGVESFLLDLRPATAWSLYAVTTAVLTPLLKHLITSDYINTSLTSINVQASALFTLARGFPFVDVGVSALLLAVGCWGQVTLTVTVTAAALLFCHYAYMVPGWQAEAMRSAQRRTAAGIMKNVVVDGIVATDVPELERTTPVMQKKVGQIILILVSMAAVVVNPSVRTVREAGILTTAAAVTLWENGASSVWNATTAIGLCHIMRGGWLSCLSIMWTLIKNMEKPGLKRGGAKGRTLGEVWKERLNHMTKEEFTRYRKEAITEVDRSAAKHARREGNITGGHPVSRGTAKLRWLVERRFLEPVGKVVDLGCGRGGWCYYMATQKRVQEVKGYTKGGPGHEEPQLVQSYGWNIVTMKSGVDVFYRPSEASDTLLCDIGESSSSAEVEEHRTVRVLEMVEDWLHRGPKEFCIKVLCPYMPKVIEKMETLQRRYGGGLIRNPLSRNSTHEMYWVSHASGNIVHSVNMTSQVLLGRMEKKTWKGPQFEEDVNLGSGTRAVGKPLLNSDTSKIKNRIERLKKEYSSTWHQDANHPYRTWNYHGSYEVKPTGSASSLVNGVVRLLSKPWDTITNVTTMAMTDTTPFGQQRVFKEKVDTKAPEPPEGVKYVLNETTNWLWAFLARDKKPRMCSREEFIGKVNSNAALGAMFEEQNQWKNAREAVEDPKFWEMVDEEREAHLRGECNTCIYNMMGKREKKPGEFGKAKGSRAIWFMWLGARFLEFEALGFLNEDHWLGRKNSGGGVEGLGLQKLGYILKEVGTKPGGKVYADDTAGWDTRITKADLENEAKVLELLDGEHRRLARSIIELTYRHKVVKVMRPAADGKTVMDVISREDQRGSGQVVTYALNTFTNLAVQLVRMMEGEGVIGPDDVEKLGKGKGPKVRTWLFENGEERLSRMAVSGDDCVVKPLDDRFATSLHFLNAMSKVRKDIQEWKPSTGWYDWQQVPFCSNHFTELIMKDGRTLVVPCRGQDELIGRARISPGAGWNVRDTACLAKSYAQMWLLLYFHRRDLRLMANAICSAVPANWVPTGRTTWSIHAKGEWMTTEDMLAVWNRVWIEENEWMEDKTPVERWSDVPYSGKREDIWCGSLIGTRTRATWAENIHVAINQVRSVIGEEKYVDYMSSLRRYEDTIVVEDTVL

[6] = Passive membrane permeability of the compound in phosphate buffered saline assessed as concentration of the compound in acceptor plate at 200 uM incubated for 5 hrs by PAMPA assay based HPLC analysis; assay type: ADME
Outline: (§1)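 Precoated trilayer PAMPA, 5 h incubation. Acceptor and donor concentrations measured after 5 h. Permeability and mass retention calculated by a literature method.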

[7] = Passive membrane permeability of the compound in phosphate buffered saline assessed as concentration of the compound in donor plate at 200 uM incubated for 5 hrs by PAMPA assay based HPLC analysis; assay type: ADME; outline: as §1
[8] = Passive membrane permeability of the compound in phosphate buffered saline at 200 uM incubated for 5 hrs by PAMPA assay based HPLC analysis; assay type: ADME; details: PAMPA, read-out: permeability; outline: as §1
[9] = Passive membrane permeability of the compound in phosphate buffered saline assessed as mass retention of the compound at 200 uM incubated for 5 hrs by PAMPA assay based HPLC analysis; assay type: ADME; outline: as §1

Row | SMILES | inhibition [1] | inhibition [2] | CC50 at 24 h [3] | inhibition (Trypsin (Homo sapiens)) | inhibition [4] | EC50 (Genome polyprotein) | inhibition [5] | Activity [6] | Activity [7] | Papp at 5 h, 200 µM [8] | Activity [9]
1 | NC(=O)c1cccc(NC(=O)[C@@H](NC(=O)c2ccc(Oc3ccccc3)cc2)c2ccc(OCc3c(Cl)cccc3Cl)cc2)c1 | inactive | 71% | > 50 µM | inactive | Active | 2.2 µM | – | – | – | – | –
2 | CCCCCCN[C@H](C(=O)NCc1ccc(C(N)=O)cc1)c1ccc(OCc2ccccc2)cc1 | inactive | 19% | > 50 µM | inactive | Active | – | – | – | – | – | –
3 | CCCCCC(=O)N[C@H](C(=O)N1CCC(C(=O)Nc2ccccc2)CC1)c1ccc(OCc2ccccc2)cc1 | inactive | 35% | > 50 µM | inactive | Active | 20 µM | – | – | – | – | –
4 | CCCCCCCS(=O)(=O)N[C@H](C(=O)NCc1ccc(C(N)=O)cc1)c1ccc(OCc2ccccc2)cc1 | inactive | 47% | > 25 µM | inactive | – | 11 µM | Active | – | – | – | –
5 | NC(=O)c1cccc(NC(=O)[C@@H](NC(=O)c2ccc3c(c2)OCCO3)c2ccc(OCc3ccccc3)cc2)c1 | inactive | 69% | > 100 µM | inactive | Active | 5.4 µM | – | – | – | – | –
6 | CCCCCC(=O)N[C@H](C(=O)NCc1ccc(C(N)=O)cc1)c1ccc(OCc2cccc(OC)c2)cc1 | inactive | 61% | > 100 µM | inactive | Active | 7.3 µM | – | – | – | – | –
7 | NC(=O)N1c2ccccc2C=Cc2ccccc21 [CARBAMAZEPINE] | – | – | – | – | – | – | – | 42 µM | 187 µM | 8.9 ×10⁻⁶ cm/s | -7.6%
8 | NC(=O)c1ccc(CNC(=O)[C@@H](NC(=O)Cc2ccc(-c3ccccc3)cc2)c2ccc(OCc3ccccc3)cc2)cc1 | inactive | 25% | > 50 µM | inactive | Active | – | – | – | – | – | –
9 | O=C1NC(=O)C(c2ccccc2)(c2ccccc2)N1 [PHENYTOIN] | – | – | – | – | – | – | – | 25 µM | 166 µM | 5.7 ×10⁻⁶ cm/s | 8.7%
10 | COc1cccc(COc2ccc([C@H](NC(=O)c3ccc(Oc4ccccc4)cc3)C(=O)Nc3cccc(C(N)=O)c3)cc2)c1 | inactive | 73% | > 100 µM | inactive | – | 2.1 µM | – | – | – | – | –
11 | CCCCCCCC(=O)N[C@H](C(=O)NCc1ccc(C(N)=O)cc1)c1ccc(OCc2ccccc2)cc1 | inactive | 56% | > 50 µM | inactive | – | – | Active | – | – | – | –
12 | CCCC[C@H](NC(C)=O)C(=O)N[C@H](C(=O)NCc1ccc(C(N)=O)cc1)c1ccc(OCc2ccccc2)cc1 | inactive | 16% | > 50 µM | inactive | Active | – | – | – | – | – | –
13 | CCCCCC(=O)N[C@H](C(=O)NCc1ccc(C(N)=O)cc1)c1ccc(OCc2ccc(O)cc2)cc1 | inactive | 43% | > 50 µM | inactive | Active | – | – | – | – | – | –
14 | CCCCCC(=O)N[C@H](C(=O)N1CCCCC1)c1ccc(OCc2ccccc2)cc1 | inactive | 58% | 29 µM | inactive | – | 13 µM | – | – | – | – | –
15 | CCCCCCCC(=O)N[C@H](C(=O)Nc1cccc(C(N)=O)c1)c1ccc(OCc2ccccc2)cc1 | inactive | 66% | > 12.5 µM | inactive | – | 2.2 µM | – | – | – | – | –
16 | Cn1c(=O)c2c(ncn2C)n(C)c1=O [CAFFEINE] | – | – | – | – | – | – | – | 33 µM | 173 µM | 7.3 ×10⁻⁶ cm/s | 2.4%

Row | SMILES | inhibition [1] | inhibition [2] | CC50 at 24 h [3] | inhibition (Trypsin (Homo sapiens)) | inhibition [4] | EC50 (Genome polyprotein) | inhibition [5] | Activity [6] | Activity [7] | Papp at 5 h, 200 µM [8] | Activity [9]
17 | COc1cccc(COc2ccc([C@H](NC(=O)c3ccc(C(=O)c4ccccc4)cc3)C(=O)Nc3cccc(C(N)=O)c3)cc2)c1 | inactive | 79% | > 100 µM | inactive | Active | 1.2 µM | – | – | – | – | –
18 | NC(=O)c1cccc(NC(=O)[C@@H](NC(=O)c2cccc(Oc3ccccc3)c2)c2ccc(OCc3ccccc3)cc2)c1 | inactive | 84% | > 100 µM | inactive | Active | 1.7 µM | – | – | – | – | –
19 | NC(=O)c1ccc(CNC(=O)[C@@H](NC(=O)c2cc3ccccc3s2)c2ccc(OCc3ccccc3)cc2)cc1 | inactive | 71% | > 50 µM | inactive | – | 6.6 µM | – | – | – | – | –
20 | CCCCCC(=O)N[C@H](C(=O)NCc1ccc(C(=O)NN)cc1)c1ccc(OCc2ccccc2)cc1 | inactive | – | – | inactive | Active | – | – | – | – | – | –
21 | CCCCC(=O)N[C@H](C(=O)NCc1ccc(C(N)=O)cc1)c1ccc(OCc2ccccc2)cc1 | inactive | 38% | > 100 µM | inactive | – | 14 µM | – | – | – | – | –
22 | CCCCCC(=O)N[C@H](C(=O)NCc1ccc(C(N)=O)cc1)c1ccc(OCc2ccc(C(C)(C)C)cc2)cc1 | inactive | < 10% | > 12.5 µM | inactive | Active | – | – | – | – | – | –
23 | CCCCCCC(=O)N[C@H](C(=O)NCc1ccc(C(N)=O)cc1)c1ccc(OCc2ccccc2)cc1 | inactive | 52% | > 50 µM | inactive | Active | 7.9 µM | – | – | – | – | –
24 | NC(=O)c1cccc(NC(=O)[C@@H](NC(=O)c2ccc(-c3ccccc3)cc2)c2ccc(OCc3ccccc3)cc2)c1 | inactive | 79% | > 100 µM | inactive | – | 1.7 µM | – | – | – | – | –
25 | NCc1ccc(C(=O)N[C@H](C(=O)NCc2ccc(C(N)=O)cc2)c2ccc(OCc3ccccc3)cc2)cc1 | inactive | 24% | > 50 µM | inactive | – | 29 µM | – | – | – | – | –
26 | CCCCCC(=O)N[C@@H](C(=O)NCc1ccc(C(N)=O)cc1)c1ccc(OCc2ccc(Cl)c(Cl)c2)cc1 | inactive | 19% | > 50 µM | inactive | Active | – | – | – | – | – | –
27 | CCCCCC(=O)N[C@H](C(=O)NNc1ccc(C(N)=O)cc1)c1ccc(OCc2ccccc2)cc1 | inactive | 60% | > 25 µM | inactive | Active | 8.7 µM | – | – | – | – | –
28 | CCCCCC(=O)N[C@H](C(=O)Nc1cccc(C(N)=O)c1)c1ccc(OCc2c(Cl)cccc2Cl)cc1 | inactive | 65% | > 50 µM | inactive | Active | 2.4 µM | – | – | – | – | –
29 | CCCCCC(=O)N[C@H](C(=O)Nc1cccc(C(N)=O)c1)c1ccc(OCc2ccccc2)cc1 | inactive | 76% | > 50 µM | inactive | Active | 4.6 µM | – | – | – | – | –
30 | NC(=O)c1cccc(NC(=O)[C@@H](NC(=O)c2ccc(Oc3cccc(Cl)c3)cc2)c2ccc(OCc3ccccc3)cc2)c1 | inactive | 87% | > 100 µM | inactive | – | 1 µM | – | – | – | – | –
31 | CCCCCC(=O)N[C@H](C(=O)Nc1ccc(C(N)=O)cc1)c1ccc(OCc2ccccc2)cc1 | inactive | 58% | > 12.5 µM | inactive | – | 7 µM | – | – | – | – | –
32 | CCCCCC(=O)N[C@H](C(=O)NCCc1ccc(C(N)=O)cc1)c1ccc(OCc2ccccc2)cc1 | inactive | 62% | > 100 µM | inactive | – | 7.7 µM | – | – | – | – | –
